Test results: ChEMBL document CHEMBL1148248, “Potentiation of cytotoxic drug activity in human tumour cell lines, by amine-substituted 2-arylbenzimidazole-4-carboxamide PARP-1 inhibitors” (Bioorg Med Chem Lett, 2004)

How the values were obtained:
[1] = target: Poly [ADP-ribose] polymerase 1 (Homo sapiens, UniProt P09874)
LoVo [2] = assay: Compound was evaluated for cytotoxic potentiation factor of topotecan in human LoVo cancer cell line at 0.4 uM concentration; assay type: functional
Procedure, shortened: (§1)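 Exponentially growing cells were exposed to increasing concentrations of cytotoxic drug (temozolomide or topotecan), alone or with PARP-1 inhibitor fixed at 0.4 µM. Drugs were added from DMSO stocks, giving 1% DMSO final. Growth was read by SRB assay and normalised to the 1% DMSO control or to inhibitor alone. PF50 is the ratio of drug GI50 alone to drug GI50 with inhibitor.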

LoVo [3] = assay: Cytotoxic potentiation factor of temoxolomide in human LoVo cancer cell line at 0.4 uM concentration; assay type: functional
Procedure, shortened: as §1

A549 [4] = assay: Cytotoxic potentiation factor of temoxolomide in human A549 tumor cell line at 0.4 uM concentration; assay type: functional
Procedure, shortened: as §1

A549 [5] = assay: Compound was evaluated for cytotoxic potentiation factor of topotecan in human A549 tumor cell line at 0.4 uM concentration; assay type: functional
Procedure, shortened: as §1

Poly [ADP-ribose] polymerase 1, sequence (P09874 whole entry): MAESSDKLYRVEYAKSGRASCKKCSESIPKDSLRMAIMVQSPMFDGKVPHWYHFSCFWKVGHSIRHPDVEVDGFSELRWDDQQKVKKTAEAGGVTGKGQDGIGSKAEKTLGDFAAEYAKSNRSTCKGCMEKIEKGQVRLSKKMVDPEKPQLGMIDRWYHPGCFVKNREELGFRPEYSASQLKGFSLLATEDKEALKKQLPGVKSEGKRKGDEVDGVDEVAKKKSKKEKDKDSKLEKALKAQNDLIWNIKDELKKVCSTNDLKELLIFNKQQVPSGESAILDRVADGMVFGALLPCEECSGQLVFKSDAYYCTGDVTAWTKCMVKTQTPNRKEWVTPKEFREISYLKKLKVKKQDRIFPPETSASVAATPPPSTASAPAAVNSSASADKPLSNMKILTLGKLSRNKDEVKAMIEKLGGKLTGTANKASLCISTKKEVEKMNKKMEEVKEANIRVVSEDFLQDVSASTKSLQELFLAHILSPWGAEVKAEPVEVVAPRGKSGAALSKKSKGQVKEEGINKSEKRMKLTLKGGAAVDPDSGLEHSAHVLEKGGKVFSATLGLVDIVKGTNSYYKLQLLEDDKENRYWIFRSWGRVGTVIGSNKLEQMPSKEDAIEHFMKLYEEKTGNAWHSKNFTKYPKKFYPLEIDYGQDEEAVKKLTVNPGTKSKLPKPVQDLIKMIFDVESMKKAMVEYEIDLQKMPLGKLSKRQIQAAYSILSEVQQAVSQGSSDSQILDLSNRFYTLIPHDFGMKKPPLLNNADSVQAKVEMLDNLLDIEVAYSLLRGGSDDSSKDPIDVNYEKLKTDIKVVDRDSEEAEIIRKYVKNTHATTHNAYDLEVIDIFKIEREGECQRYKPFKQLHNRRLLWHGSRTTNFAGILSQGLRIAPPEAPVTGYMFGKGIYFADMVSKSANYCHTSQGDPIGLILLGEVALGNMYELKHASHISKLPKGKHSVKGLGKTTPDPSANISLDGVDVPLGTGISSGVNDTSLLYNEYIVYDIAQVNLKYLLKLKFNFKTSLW

Compound	Ki [1] [nM]	PF50 (LoVo [2])	PF50 (LoVo [3])	PF50 (A549 [4])	PF50 (A549 [5])
CN1CCN(Cc2ccc(-c3nc4c(C(N)=O)cccc4[nH]3)cc2)CC1	8.7	–	–	–	–
CN1CCN(Cc2cccc(-c3nc4c(C(N)=O)cccc4[nH]3)c2)CC1	9.8	–	–	–	–
NC(=O)c1cccc2[nH]c(-c3cccc(CN4CCOCC4)c3)nc12	31	–	–	–	–
CN(C)Cc1ccc(-c2nc3c(C(N)=O)cccc3[nH]2)cc1	4.5	1.7	4	1.6	1.9
NC(=O)c1cccc2[nH]c(-c3ccc(CN4CCCC4)cc3)nc12	5.9	1.5	5.2	1.5	1.8
NC(=O)c1cccc2[nH]c(-c3ccc(CN4CCCCC4)cc3)nc12	7.2	–	–	–	–
NC(=O)c1cccc2[nH]c(-c3ccc(CN4CCOCC4)cc3)nc12	12	–	–	–	–

Now from value to molecule, other results behind:

Ki [1] [nM]	Compound	PF50 (LoVo [2])	PF50 (LoVo [3])	PF50 (A549 [4])	PF50 (A549 [5])
4.5	NC(=O)c1cccc2[nH]c(-c3ccc(CN(CCO)CCO)cc3)nc12	–	–	–	–
10.2	NC(=O)c1cccc2[nH]c(-c3cccc(CN4CCCC4)c3)nc12	1.1	1.7	–	–
5.6	CN(C)Cc1cccc(-c2nc3c(C(N)=O)cccc3[nH]2)c1	1.4	1.7	–	–
272	NC(=O)c1cccc2[nH]c(-c3cccc(CN(CCO)CCO)c3)nc12	–	–	1.1	1.1
